Active and inactive are the calls of the source. The calls are words filed in the database; no cut-off is given here.
What was measured:
[1] = Selectivity ratio of GI50 for human WM3629 cells to GI50 for human A375P cells; format: functional
WM3629 = assay: (§1) Growth inhibition of human WM3629 cells by MTT assay; format: functional
Procedure, shortened: (§2)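 WM3629 cells kept in Tu2% medium. They were seeded at 5×10^3 cells/well, rested 24 h, then exposed to a 12-point three-fold serial dilution. GI50 was taken from an MTT reduction assay read at 590 nm.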

[2] = (§3) Growth inhibition of human A375P cells by MTT assay; format: functional
Procedure, shortened: (§4)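 A375P cells grown in DMEM with 10% FBS and 1% penicillin/streptomycin at 37 °C in 5% CO2. Cells were detached with trypsin-EDTA, seeded at 5×10^3 cells/well and left 24 h. They were then treated with a 12-point three-fold serial dilution. Viability was read by MTT reduction assay as absorbance at 590 nm.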

[3] = as §1; format: functional; procedure, shortened: as §2
[4] = molecular target: RAF proto-oncogene serine/threonine-protein kinase (Homo sapiens) (UniProt P04049); assay: Inhibition of cRAF at 10 uM
Procedure, shortened: (§5)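 Single-dose panel screen across 30 kinases at 10 µM, run in duplicate; % inhibition reported.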

[5] = molecular target: Macrophage-stimulating protein receptor (Homo sapiens) (UniProt Q04912); assay: Inhibition of RON at 10 uM; procedure, shortened: as §5
Chain of Macrophage-stimulating protein receptor (Homo sapiens) (Q04912 25-304 limits assumed): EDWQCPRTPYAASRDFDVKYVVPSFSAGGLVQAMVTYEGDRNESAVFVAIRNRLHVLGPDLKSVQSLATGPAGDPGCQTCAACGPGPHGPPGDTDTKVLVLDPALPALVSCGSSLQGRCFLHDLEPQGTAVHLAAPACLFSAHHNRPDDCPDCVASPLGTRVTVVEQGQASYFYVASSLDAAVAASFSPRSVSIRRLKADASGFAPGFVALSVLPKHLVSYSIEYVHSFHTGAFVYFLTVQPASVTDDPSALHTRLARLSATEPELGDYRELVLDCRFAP
Chain of Macrophage-stimulating protein receptor (Homo sapiens) (Q04912 310-1400 limits assumed): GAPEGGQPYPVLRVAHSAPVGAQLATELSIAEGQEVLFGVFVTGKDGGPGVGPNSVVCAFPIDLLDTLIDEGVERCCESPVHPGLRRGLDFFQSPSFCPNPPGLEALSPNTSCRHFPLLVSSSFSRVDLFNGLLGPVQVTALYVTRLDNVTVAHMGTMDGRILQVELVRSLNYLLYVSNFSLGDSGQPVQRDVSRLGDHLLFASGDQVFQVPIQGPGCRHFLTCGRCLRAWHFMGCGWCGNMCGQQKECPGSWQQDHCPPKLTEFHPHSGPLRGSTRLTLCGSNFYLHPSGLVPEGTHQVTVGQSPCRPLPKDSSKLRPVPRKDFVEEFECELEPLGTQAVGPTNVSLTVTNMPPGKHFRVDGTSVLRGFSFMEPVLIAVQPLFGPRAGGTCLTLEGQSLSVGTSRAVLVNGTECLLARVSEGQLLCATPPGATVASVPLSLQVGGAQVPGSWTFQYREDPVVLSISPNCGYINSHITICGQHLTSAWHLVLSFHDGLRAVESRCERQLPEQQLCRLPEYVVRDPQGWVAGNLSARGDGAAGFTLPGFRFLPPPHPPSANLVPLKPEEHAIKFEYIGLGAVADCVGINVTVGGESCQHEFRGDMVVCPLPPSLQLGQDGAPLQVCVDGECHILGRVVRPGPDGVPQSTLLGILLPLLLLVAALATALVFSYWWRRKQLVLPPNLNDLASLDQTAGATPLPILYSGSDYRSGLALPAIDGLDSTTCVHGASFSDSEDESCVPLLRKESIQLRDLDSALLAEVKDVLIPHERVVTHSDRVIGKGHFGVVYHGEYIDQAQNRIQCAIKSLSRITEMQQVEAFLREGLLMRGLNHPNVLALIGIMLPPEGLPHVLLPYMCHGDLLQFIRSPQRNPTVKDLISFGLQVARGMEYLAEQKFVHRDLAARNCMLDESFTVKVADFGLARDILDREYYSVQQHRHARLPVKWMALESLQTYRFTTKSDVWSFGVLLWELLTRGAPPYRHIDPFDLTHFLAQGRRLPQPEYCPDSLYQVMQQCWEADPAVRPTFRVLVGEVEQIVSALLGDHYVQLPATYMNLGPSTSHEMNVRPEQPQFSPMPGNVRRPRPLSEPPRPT

[6] = molecular target: Proto-oncogene tyrosine-protein kinase ROS (Homo sapiens) (UniProt P08922); assay: Inhibition of ROS at 10 uM; procedure, shortened: as §5
[7] = molecular target: Tyrosine-protein kinase SYK (Homo sapiens) (UniProt P43405); assay: Inhibition of SYK at 10 uM; procedure, shortened: as §5
[8] = molecular target: BDNF/NT-3 growth factors receptor (Homo sapiens) (UniProt Q16620); assay: Inhibition of TrkB at 10 uM; procedure, shortened: as §5
[9] = molecular target: RAC-alpha serine/threonine-protein kinase (Homo sapiens) (UniProt P31749); assay: Inhibition of AKT1 at 10 uM; procedure, shortened: as §5
[10] = molecular target: ALK tyrosine kinase receptor (Homo sapiens) (UniProt Q9UM73); assay: Inhibition of ALK at 10 uM; procedure, shortened: as §5
[11] = molecular target: Proto-oncogene tyrosine-protein kinase Src (Homo sapiens) (UniProt P12931); assay: Inhibition of c-Src at 10 uM; procedure, shortened: as §5
[12] = molecular target: Cyclin-dependent kinase 1/cyclin B1 (Homo sapiens) (UniProt P06493+P14635); assay: Inhibition of CDK1/cyclin B at 10 uM; format: protein-complex assay; procedure, shortened: as §5
[13] = molecular target: Cyclin-dependent kinase 2/cyclin E1 (Homo sapiens) (UniProt P24864+P24941); assay: Inhibition of CDK2/cyclin E at 10 uM; format: protein-complex assay; procedure, shortened: as §5
[14] = molecular target: Cyclin-dependent kinase 5/CDK5 activator 1 (Homo sapiens) (UniProt Q00535+Q15078); assay: Inhibition of CDK5/p25 at 10 uM; format: protein-complex assay; procedure, shortened: as §5
[15] = molecular target: Serine/threonine-protein kinase Chk1 (Homo sapiens) (UniProt O14757); assay: Inhibition of CHK1 at 10 uM; procedure, shortened: as §5
[16] = molecular target: Myotonin-protein kinase (Homo sapiens) (UniProt Q09013); assay: Inhibition of DMPK at 10 uM; procedure, shortened: as §5
[17] = molecular target: DNA-dependent protein kinase catalytic subunit (Homo sapiens) (UniProt P78527); assay: Inhibition of DNA-PK at 10 uM; procedure, shortened: as §5
[18] = molecular target: Epidermal growth factor receptor (Homo sapiens) (UniProt P00533); assay: Inhibition of EGFR at 10 uM; procedure, shortened: as §5
[19] = molecular target: Mitogen-activated protein kinase 1 (Homo sapiens) (UniProt P28482); assay: Inhibition of ERK2 at 10 uM; procedure, shortened: as §5
[20] = molecular target: Focal adhesion kinase 1 (Homo sapiens) (UniProt Q05397); assay: Inhibition of human FAK at 10 uM; procedure, shortened: as §5
[21] = molecular target: Receptor-type tyrosine-protein kinase FLT3 (Homo sapiens) (UniProt P36888); assay: Inhibition of human FLT3 at 10 uM; procedure, shortened: as §5
[22] = molecular target: Glycogen synthase kinase-3 beta (Homo sapiens) (UniProt P49841); assay: Inhibition of GSK3-beta at 10 uM; procedure, shortened: as §5
[23] = molecular target: Insulin-like growth factor 1 receptor (Homo sapiens) (UniProt P08069); assay: Inhibition of IGF1R at 10 uM; procedure, shortened: as §5
Chain of Insulin-like growth factor 1 receptor (Homo sapiens) (P08069 31-736 limits assumed): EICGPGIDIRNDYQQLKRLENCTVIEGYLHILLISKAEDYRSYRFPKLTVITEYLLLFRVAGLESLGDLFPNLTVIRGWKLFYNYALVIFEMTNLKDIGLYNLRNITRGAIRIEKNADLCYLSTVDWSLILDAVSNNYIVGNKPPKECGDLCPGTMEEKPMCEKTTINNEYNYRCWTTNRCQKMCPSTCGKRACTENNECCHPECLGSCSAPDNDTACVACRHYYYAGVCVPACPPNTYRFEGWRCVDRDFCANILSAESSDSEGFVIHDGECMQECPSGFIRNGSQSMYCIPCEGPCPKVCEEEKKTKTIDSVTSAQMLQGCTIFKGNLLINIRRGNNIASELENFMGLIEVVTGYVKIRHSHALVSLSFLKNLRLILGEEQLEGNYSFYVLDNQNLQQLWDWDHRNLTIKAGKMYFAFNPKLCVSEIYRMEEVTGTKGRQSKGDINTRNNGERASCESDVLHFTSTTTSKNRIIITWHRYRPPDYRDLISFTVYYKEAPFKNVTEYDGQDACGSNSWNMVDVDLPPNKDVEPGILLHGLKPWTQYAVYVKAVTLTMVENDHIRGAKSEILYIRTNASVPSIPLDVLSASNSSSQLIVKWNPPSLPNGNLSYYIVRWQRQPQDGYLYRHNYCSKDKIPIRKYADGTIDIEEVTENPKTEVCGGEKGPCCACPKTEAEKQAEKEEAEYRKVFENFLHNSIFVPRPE
Chain of Insulin-like growth factor 1 receptor (Homo sapiens) (P08069 741-1367 limits assumed): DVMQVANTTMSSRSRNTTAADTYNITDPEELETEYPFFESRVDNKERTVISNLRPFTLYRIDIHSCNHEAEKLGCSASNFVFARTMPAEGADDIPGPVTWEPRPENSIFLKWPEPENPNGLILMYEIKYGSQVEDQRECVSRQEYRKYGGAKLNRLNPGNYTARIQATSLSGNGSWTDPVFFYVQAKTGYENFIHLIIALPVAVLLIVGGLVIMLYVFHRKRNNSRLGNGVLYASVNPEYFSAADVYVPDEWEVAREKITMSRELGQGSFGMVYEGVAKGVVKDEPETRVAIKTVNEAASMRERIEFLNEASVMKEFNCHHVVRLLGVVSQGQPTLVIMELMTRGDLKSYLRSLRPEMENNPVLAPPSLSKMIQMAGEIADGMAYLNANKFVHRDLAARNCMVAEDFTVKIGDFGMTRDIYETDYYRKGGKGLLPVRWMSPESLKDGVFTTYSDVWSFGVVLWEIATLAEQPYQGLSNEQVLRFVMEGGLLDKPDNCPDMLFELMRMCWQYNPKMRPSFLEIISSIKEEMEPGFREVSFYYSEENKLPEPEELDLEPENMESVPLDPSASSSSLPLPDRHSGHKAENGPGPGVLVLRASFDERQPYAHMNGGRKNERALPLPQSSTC

[24] = molecular target: Tyrosine-protein kinase JAK3 (Homo sapiens) (UniProt P52333); assay: Inhibition of JAK3 at 10 uM; procedure, shortened: as §5
[25] = molecular target: Mitogen-activated protein kinase 8 (Homo sapiens) (UniProt P45983); assay: Inhibition of JNK1 at 10 uM; procedure, shortened: as §5
Chain of Mitogen-activated protein kinase 8 (Homo sapiens) (P45983 whole entry): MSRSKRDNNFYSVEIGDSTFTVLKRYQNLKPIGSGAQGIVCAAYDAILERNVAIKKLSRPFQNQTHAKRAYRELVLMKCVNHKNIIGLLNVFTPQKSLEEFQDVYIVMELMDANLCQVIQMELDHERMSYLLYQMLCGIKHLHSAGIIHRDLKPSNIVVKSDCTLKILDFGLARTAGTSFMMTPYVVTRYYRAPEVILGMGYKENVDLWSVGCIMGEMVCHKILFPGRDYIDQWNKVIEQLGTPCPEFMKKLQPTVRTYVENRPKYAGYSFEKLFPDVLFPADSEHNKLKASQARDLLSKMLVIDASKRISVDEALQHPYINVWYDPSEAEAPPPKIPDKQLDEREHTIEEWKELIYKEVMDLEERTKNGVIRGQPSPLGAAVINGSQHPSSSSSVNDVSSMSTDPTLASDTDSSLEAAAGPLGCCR

[26] = molecular target: Tyrosine-protein kinase Lyn (Homo sapiens) (UniProt P07948); assay: Inhibition of LYN at 10 uM; procedure, shortened: as §5
Chain of Tyrosine-protein kinase Lyn (Homo sapiens) (P07948 2-512 limits assumed): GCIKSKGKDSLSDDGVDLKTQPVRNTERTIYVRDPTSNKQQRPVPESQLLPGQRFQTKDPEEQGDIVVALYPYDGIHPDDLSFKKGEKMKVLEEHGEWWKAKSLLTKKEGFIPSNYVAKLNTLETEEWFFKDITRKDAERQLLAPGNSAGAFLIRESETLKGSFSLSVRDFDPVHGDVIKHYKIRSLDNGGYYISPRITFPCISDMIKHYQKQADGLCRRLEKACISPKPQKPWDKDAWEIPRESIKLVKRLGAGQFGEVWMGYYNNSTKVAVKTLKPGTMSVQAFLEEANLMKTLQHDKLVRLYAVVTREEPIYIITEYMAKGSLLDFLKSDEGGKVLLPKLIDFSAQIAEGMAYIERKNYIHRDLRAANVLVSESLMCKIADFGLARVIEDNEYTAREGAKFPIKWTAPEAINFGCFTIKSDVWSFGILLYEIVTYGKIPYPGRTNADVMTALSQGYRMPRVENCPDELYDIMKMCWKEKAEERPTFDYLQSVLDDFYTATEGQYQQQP

[27] = molecular target: Dual specificity mitogen-activated protein kinase kinase 1 (Homo sapiens) (UniProt Q02750); assay: Inhibition of MEK1 at 10 uM; procedure, shortened: as §5
[28] = molecular target: Serine/threonine-protein kinase mTOR (Homo sapiens) (UniProt P42345); assay: Inhibition of mTOR at 10 uM; procedure, shortened: as §5
[29] = molecular target: Mitogen-activated protein kinase 14 (Homo sapiens) (UniProt Q16539); assay: Inhibition of p38alpha at 10 uM; procedure, shortened: as §5
[30] = molecular target: Ribosomal protein S6 kinase beta-1 (Homo sapiens) (UniProt P23443); assay: Inhibition of p70S6K at 10 uM; procedure, shortened: as §5
Chain of Ribosomal protein S6 kinase beta-1 (Homo sapiens) (P23443 whole entry, looked up): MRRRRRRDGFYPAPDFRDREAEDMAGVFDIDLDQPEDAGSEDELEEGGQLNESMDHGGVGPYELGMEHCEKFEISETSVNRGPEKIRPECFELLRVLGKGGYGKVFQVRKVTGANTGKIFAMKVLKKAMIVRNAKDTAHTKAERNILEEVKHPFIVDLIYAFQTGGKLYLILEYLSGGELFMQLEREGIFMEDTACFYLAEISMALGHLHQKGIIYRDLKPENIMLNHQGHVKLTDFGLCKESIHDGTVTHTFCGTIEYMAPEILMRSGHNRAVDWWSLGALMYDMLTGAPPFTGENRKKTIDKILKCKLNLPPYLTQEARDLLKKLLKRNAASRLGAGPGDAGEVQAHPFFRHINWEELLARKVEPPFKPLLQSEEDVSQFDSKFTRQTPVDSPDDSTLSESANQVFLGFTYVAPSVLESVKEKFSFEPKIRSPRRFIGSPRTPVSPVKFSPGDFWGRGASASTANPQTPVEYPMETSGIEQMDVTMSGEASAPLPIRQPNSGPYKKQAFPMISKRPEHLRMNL

[31] = molecular target: Serine/threonine-protein kinase PAK 4 (Homo sapiens) (UniProt O96013); assay: Inhibition of PAK4 at 10 uM; procedure, shortened: as §5
[32] = Inhibition of PKA at 10 uM
Procedure, shortened: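 Single-concentration screen at 10 µM within a 30-kinase panel, run in duplicate; read-out is percent inhibition of kinase activity.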

[33] = molecular target: Protein kinase C alpha type (Homo sapiens) (UniProt P17252); assay: Inhibition of PKCalpha at 10 uM; procedure, shortened: as §5
A375P = assay: as §3; format: functional; procedure, shortened: as §4
[34] = Growth inhibition of human A375P cells at 164 uM by MTT assay relative to total growth; format: functional; conditions: read-out: GI
[35] = Growth inhibition of human A375P cells at 8.05 uM by MTT assay relative to total growth; format: functional; conditions: read-out: GI

C[C@H](O)CNc1nccc(-n2ccnc2-c2cccc(NC(=O)c3coc(-c4cc(C(F)(F)F)ccc4Cl)c3)c2)n1
RatioGI50 [1]: 5
GI50 (WM3629): inactive

C[C@H](O)CNc1nccc(-n2ccnc2-c2ccc(NC(=O)Nc3cccc(C(F)(F)F)c3)cc2)n1
GI50 [2]: 7.19 µM
GI50 [3]: 12.9 µM

C[C@H](O)CNc1nccc(-n2ccnc2-c2cccc(NC(=O)c3ccc(Cl)c(C(F)(F)F)c3)c2)n1
inhibition [4]: 99%
inhibition [5]: 5%
inhibition [6]: 0.19%
inhibition [7]: 13%
inhibition [8]: < 0%
RatioGI50 [1]: 5
GI50 [2]: 4.49 µM
GI50 [3]: 0.62 µM
inhibition [9]: 5.1%
inhibition [10]: 0.8%
inhibition [11]: < 0%
inhibition [12]: 21%
inhibition [13]: < 0%
inhibition [14]: 2.4%
inhibition [15]: 5.9%
inhibition [16]: 7.6%
inhibition [17]: 9.4%
inhibition [18]: 1.7%
inhibition [19]: 10%
inhibition [20]: 0%
inhibition [21]: 82%
inhibition [22]: 14%
inhibition [23]: 3.6%
inhibition [24]: 0.21%
inhibition [25]: < 0%
inhibition [26]: 21%
inhibition [27]: < 0%
inhibition [28]: 1.5%
inhibition [29]: 89%
inhibition [30]: 17%
inhibition [31]: < 0%
inhibition [32]: 6.8%
inhibition [33]: 1.1%

C[C@H](O)CNc1nccc(-n2ccnc2-c2cccc(NC(=O)c3ncc(-c4ccncc4)s3)c2)n1
RatioGI50 [1]: 5
GI50 [2]: > 100 µM
GI50 [3]: 13.8 µM

C[C@H](O)CNc1nccc(-n2ccnc2-c2cccc(NC(=O)c3cc(N4CCN(C)CC4)cc(C(F)(F)F)c3)c2)n1
RatioGI50 [1]: 5
GI50 [2]: 10.4 µM
GI50 [3]: 9.13 µM

C[C@H](O)CNc1nccc(-n2ccnc2-c2ccc(NC(=O)c3coc(-c4cc(C(F)(F)F)ccc4Cl)c3)cc2)n1
GI50 [2]: 2.23 µM
GI50 [3]: > 100 µM

C[C@H](O)CNc1nccc(-n2ccnc2-c2cccc(NC(=O)Nc3ccc(N4CCOCC4)c(C(F)(F)F)c3)c2)n1
RatioGI50 [1]: 5
GI50 [2]: 34.6 µM
GI50 [3]: 3.28 µM

C[C@H](O)CNc1nccc(-n2ccnc2-c2cccc(NC(=O)c3ccc(N4CCOCC4)c(C(F)(F)F)c3)c2)n1
RatioGI50 [1]: 5
GI50 [2]: 28.3 µM
GI50 [3]: 7.37 µM

C[C@H](O)CNc1nccc(-n2ccnc2-c2cccc(NC(=O)Nc3cccc(Cl)c3)c2)n1
RatioGI50 [1]: 5
GI50 [2]: 85.8 µM
GI50 [3]: > 100 µM

C[C@H](O)CNc1nccc(-n2ccnc2-c2ccc(NC(=O)Nc3ccc(Cl)c(Cl)c3)cc2)n1
GI50 [2]: 17.8 µM
GI50 [3]: 2.45 µM

C[C@H](O)CNc1nccc(-n2ccnc2-c2ccc(NC(=O)c3ccc(Cl)c(C(F)(F)F)c3)cc2)n1
GI50 [2]: 79.2 µM
GI50 [3]: > 100 µM

C[C@H](O)CNc1nccc(-n2ccnc2C(=O)c2ccc(NC(=O)Nc3ccc(Cl)c(C(F)(F)F)c3)cc2)n1
GI50 [2]: 9.29 µM
GI50 [3]: 3.51 µM

C[C@H](O)CNc1nccc(-n2ccnc2-c2cccc(NC(=O)Nc3ccc(Cl)c(Cl)c3)c2)n1
RatioGI50 [1]: 5
GI50 [2]: 5.93 µM
GI50 [3]: 0.65 µM

C[C@H](O)CNc1nccc(-n2ccnc2-c2cccc(NC(=O)c3cccc(C(F)(F)F)c3)c2)n1
RatioGI50 [1]: 5
GI50 (A375P): inactive
GI50 (WM3629): inactive

C[C@H](O)CNc1nccc(-n2ccnc2-c2cccc(NC(=O)c3cc(-c4ccc(Cl)cc4)on3)c2)n1
RatioGI50 [1]: 5
inhibition of growth at 164 µM [34]: < 66%
GI50 [2]: 164 µM
GI50 [3]: > 100 µM

C[C@H](O)CNc1nccc(-n2ccnc2-c2cccc(NC(=O)Nc3ccc(Cl)c(C(F)(F)F)c3)c2)n1
RatioGI50 [1]: 5
GI50 [2]: 58.2 µM
GI50 [3]: > 100 µM

CNC(=O)c1cc(Oc2ccc(NC(=O)Nc3ccc(Cl)c(C(F)(F)F)c3)cc2)ccn1 [SORAFENIB]
GI50 [2]: 5.58 µM
GI50 [3]: 0.78 µM

C[C@H](O)CNc1nccc(-n2ccnc2-c2ccc(NC(=O)c3ccc(N4CCOCC4)c(C(F)(F)F)c3)cc2)n1
GI50 [2]: > 100 µM
GI50 [3]: > 100 µM

C[C@H](O)CNc1nccc(-n2ccnc2C(=O)c2ccc(NC(=O)c3ccc(Cl)c(C(F)(F)F)c3)cc2)n1
GI50 [2]: 2.51 µM
GI50 [3]: 1.37 µM

COc1ccc(-c2cc(C(=O)Nc3ccc(-c4nccn4-c4ccnc(NC[C@H](C)O)n4)cc3)co2)cc1
inhibition of growth at 8.05 µM [35]: < 66%
GI50 [2]: 8.05 µM
GI50 [3]: > 100 µM

C[C@H](O)CNc1nccc(-n2ccnc2-c2ccc(NC(=O)c3cc(N4CCOCC4)cc(C(F)(F)F)c3)cc2)n1
GI50 [2]: 35.6 µM
GI50 [3]: 2.25 µM

C[C@H](O)CNc1nccc(-n2ccnc2-c2ccc(NC(=O)Nc3ccc(Cl)c(C(F)(F)F)c3)cc2)n1
GI50 [2]: 10.1 µM
GI50 [3]: 4.43 µM

C[C@H](O)CNc1nccc(-n2ccnc2-c2ccc(NC(=O)c3cc(-c4ccc(Cl)cc4)on3)cc2)n1
GI50 [2]: > 100 µM
GI50 [3]: > 100 µM

C[C@H](O)CNc1nccc(-n2ccnc2-c2cccc(NC(=O)Nc3cccc(C(F)(F)F)c3)c2)n1
RatioGI50 [1]: 5
GI50 [2]: 19.2 µM
GI50 [3]: 7.86 µM

C[C@H](O)CNc1nccc(-n2ccnc2-c2ccc(NC(=O)c3ncc(-c4ccncc4)s3)cc2)n1
GI50 [2]: 139 µM
GI50 [3]: > 100 µM

Cc1ccc2nc(NC(=O)Nc3cccc(-c4nccn4-c4ccnc(NC[C@H](C)O)n4)c3)sc2c1
RatioGI50 [1]: 5
GI50 [2]: 19.4 µM
GI50 [3]: 4.54 µM

C[C@H](O)CNc1nccc(-n2ccnc2-c2ccc(NC(=O)Nc3cccc(Cl)c3)cc2)n1
GI50 [2]: 3.19 µM
GI50 [3]: 4.99 µM

Cc1cn(-c2cc(C(=O)Nc3cccc(-c4nccn4-c4ccnc(NC[C@H](C)O)n4)c3)cc(C(F)(F)F)c2)cn1
RatioGI50 [1]: 5
GI50 [2]: 6.72 µM
GI50 [3]: 3.49 µM

COc1ccc(-c2cc(C(=O)Nc3cccc(-c4nccn4-c4ccnc(NC[C@H](C)O)n4)c3)co2)cc1
RatioGI50 [1]: 5
GI50 (A375P): inactive
GI50 [3]: 22.3 µM

Reference: ChEMBL document CHEMBL1155370, “Discovery and initial SAR of pyrimidin-4-yl-1H-imidazole derivatives with antiproliferative activity against melanoma cell lines” (Bioorg Med Chem Lett, 2010)
